Data from PMC2736802 (Drug metabolism and disposition: the biological fate of …, 2008).
Entries after “also recorded” stand apart in the source; their conditions may differ. Read-outs that look alike come from different tables or passages of the source.

Assays:
P450 3A4 [1] = test: LC-APCI-MS metabolite analysis with P450 3A4; assay type: in vitro ADME, human; settings: incubation with P450 3A4 and NADPH
In short: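 P450 3A4 reconstituted with reductase and lipid, then incubated with the test compound and NADPH at 37°C for 60 min. Control and inactivated samples (900 pmol each) were extracted with ethyl acetate and dried under nitrogen. Analysis was by LC-APCI-MS with UV at 319 nm, full scans m/z 100–2000, and data-dependent MS/MS on the four most intense ions.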

P450 3A5 [2] = target: T1, P450 3A5 (Homo sapiens, UniProt P20815); test: Formation of 7-hydroxycoumarin by P450 3A5; assay type: in vitro ADME; settings: 30 min reaction
T1 sequence (P20815 whole entry): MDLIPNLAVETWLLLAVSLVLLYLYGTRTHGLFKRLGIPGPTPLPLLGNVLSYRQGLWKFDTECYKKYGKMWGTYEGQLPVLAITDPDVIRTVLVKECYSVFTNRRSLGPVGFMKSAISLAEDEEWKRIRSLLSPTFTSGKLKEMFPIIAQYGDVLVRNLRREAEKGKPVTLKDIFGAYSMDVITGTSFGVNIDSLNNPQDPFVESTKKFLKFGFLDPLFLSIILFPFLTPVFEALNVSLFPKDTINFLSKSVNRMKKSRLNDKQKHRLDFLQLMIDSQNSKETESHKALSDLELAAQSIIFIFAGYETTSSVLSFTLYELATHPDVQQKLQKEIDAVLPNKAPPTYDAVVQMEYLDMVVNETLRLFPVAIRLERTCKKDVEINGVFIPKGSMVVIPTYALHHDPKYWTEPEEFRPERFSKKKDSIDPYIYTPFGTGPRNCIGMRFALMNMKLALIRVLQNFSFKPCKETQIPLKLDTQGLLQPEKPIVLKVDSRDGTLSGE
In short: (§1)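 P450 3A4 or 3A5 (expressed in E. coli, purified) was reconstituted with test compound. Reactions were started with 1 mM NADPH, run 30 min and stopped with 15% trichloroacetic acid. 7-Hydroxycoumarin was measured by C18 HPLC (isocratic 30% methanol, 0.2% acetic acid) with fluorescence detection (ex 350/em 453 nm). Quantified from peak areas against a 7-hydroxycoumarin standard curve.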

[3] = system: dextromethorphan induced micrsomes; test: Inactivation of dextromethorphan induced microsomes; assay type: biochemical; settings: data not shown
In short: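 Human liver microsomes and dextromethorphan-induced microsomes (0.3 nmol) were incubated with test compound in the presence of catalase and GSH. Reactions were started with NADPH and sampled at 0, 5 and 12 min. Residual activity was measured by the BFC O-debenzylation fluorescence assay.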

P450 3A4 [4] = assay type: biochemical, human; settings: for % Activity Remaining: 50 μM CPE or 12 μM TFCPE; for loss in O-debenzylation activity: after a 20-min incubation compared with 0 min
In short: (§2)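 Purified P450 was reconstituted with reductase and held 20 min at room temperature, then diluted in 50 mM Hepes pH 7.5 with 2 mM GSH and 250 units catalase. Test compound was added (25–500 μM or 5–100 μM, in acetonitrile), then NADPH. Timed 9 pmol aliquots went into 50 μM BFC/1 mM NADPH in 200 mM phosphate pH 7.4 for 15 min at 37 °C. Fluorescence read at ex 409/em 530 nm; KI, kinact and t1/2 from double-reciprocal plots.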

P450 3A4 [5] = test: Heme analysis of inactivated P450 3A4; assay type: biochemical, human; settings: for % P450 Remaining by reduced-CO spectrum: 50 μM CPE or 12 μM TFCPE; for Residual Heme by HPLC: area under heme peak at 405 nm, control set to 100 %; for loss in heme: measured by HPLC, compared with the -NADPH control
In short: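 P450 3A4 was reconstituted and inactivated as in the activity assay (50 μM or 12 μM test compound, 20 min, ±NADPH). For reduced-CO spectra, 100 pmol went into 50 mM phosphate pH 7.4 with 40% glycerol and 0.6% Tergitol, was CO-bubbled and dithionite-reduced, and scanned at 400–500 nm. For heme, 100 pmol was run on C4 HPLC (30–90% acetonitrile, 0.1% TFA, 30 min) and the 405 nm peak area was set against control = 100%. Mean and S.D. of four experiments.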

P450 3A4 [6] = test: Trapping of reactive intermediates formed by P450 3A4 with GSH; assay type: in vitro ADME, human; settings: incubation with P450 3A4 in the presence of GSH and NADPH
In short: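 Reconstituted P450 3A4 (0.5 nmol, with reductase and lipid) was inactivated by the test compound plus NADPH in the presence of 10 mM GSH. Reactions were stopped with 10% trifluoroacetic acid (60 μl/ml sample). Separation used a C18 column in a 5% acetonitrile/0.1% acetic acid gradient. Detection was ESI MS: full scan m/z 150–1000 plus two dependent MS/MS scans at 35% collision energy, with fluorescence detection also used.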

human liver microsomes = test: Inactivation of human liver microsomes; assay type: biochemical; settings: BFC assay; data not shown
P450 3A4 [7] = test: Formation of 7-hydroxycoumarin by P450 3A4; assay type: in vitro ADME, human; settings: 30 min reaction
In short: as §1

P450 3A5 [8] = target: T1, P450 3A5; test: LC-APCI-MS metabolite analysis with P450 3A5; assay type: in vitro ADME; settings: incubation with P450 3A5
In short: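 Reconstituted P450 3A5 was incubated with test compound and NADPH. Samples (900 pmol) were extracted with ethyl acetate, dried and taken up in 50% acetonitrile. Separation used C18 reverse phase with a water/acetonitrile gradient in 0.1% acetic acid, monitored by UV at 319 nm. Detection was positive-mode APCI on a linear ion trap, with full scans at m/z 100–2000 and data-dependent MS/MS.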

P450 3A5 [9] = target: T1, P450 3A5; assay type: biochemical; settings: in the presence of NADPH
In short: as §2

P450 3A4 [10] = assay type: biochemical, human; settings: substrate testosterone; reconstituted system
[11] = substrate BFC, reconstituted system

Compound	metabolite peak by LC-APCI-MS/UV 319 nm (P450 3A4 [1])	Formation of 7-OH coumarin (P450 3A5 [2])	inactivation of dextromethorphan induced microsomes [3]	% Activity Remaining (P450 3A4 [4]; 0 min, +NADPH)	% Activity Remaining (P450 3A4 [4]; 0 min, -NADPH)	% Activity Remaining (P450 3A4 [4]; 20 min, +NADPH)	% Activity Remaining (P450 3A4 [4]; 20 min, -NADPH)	loss in O-debenzylation activity (P450 3A4 [4])	Kinact (maximal rate of inactivation) (P450 3A4 [4]; [11])	% P450 Remaining by reduced-CO spectrum (P450 3A4 [5]; 0 min, +NADPH)	% P450 Remaining by reduced-CO spectrum (P450 3A4 [5]; 0 min, -NADPH)	% P450 Remaining by reduced-CO spectrum (P450 3A4 [5]; 20 min, +NADPH)	% P450 Remaining by reduced-CO spectrum (P450 3A4 [5]; 20 min, -NADPH)	Residual Heme by HPLC (P450 3A4 [5]; +NADPH)	Residual Heme by HPLC (P450 3A4 [5]; -NADPH)	loss in heme (P450 3A4 [5])	formation of glutathione adducts (P450 3A4 [6])	inactivation of human liver microsomes (human liver microsomes)	Formation of 7-OH coumarin (P450 3A4 [7])	inactivation of the BFC O-debenzylation activity of P450 3A5 (P450 3A5 [9])	also measured
C#CCOc1ccc2c(C(F)(F)F)cc(=O)oc2c1 [TFCPE, 7-(4-trifluoromethyl)coumarin propargyl ether]	single metabolite peak eluting at 20.34 min	78.8 ± 11 pmol/pmol P450/min	did not show inactivation	82 ± 5%	88 ± 3%	25 ± 3%	79 ± 7%	approximately 55%	0.04 min⁻¹	75 ± 6%	75 ± 4%	43 ± 4%	62 ± 2%	61 ± 2%	100 ± 4%	40%	formation of CPE- and TFCPE-glutathione adducts	did not show inactivation; also recorded: neither CPE nor TFCPE led to any inactivation	97.2 ± 1 pmol/pmol P450/min	no inactivation; also recorded: neither CPE nor TFCPE showed any effect; also recorded: do not affect the activity	t1/2 (P450 3A4 [4]; [11]): 16.5 min; loss in activity (P450 3A4 [4]; with the -NADPH +TFCPE control): approximately 55%; metabolite by LC-APCI-MS (P450 3A5 [8]): did not result in any metabolite; Kinact (maximal rate of inactivation) (P450 3A4 [10]): 0.04 min⁻¹; t1/2 (P450 3A4 [10]): 17 min
C#CCOc1ccc2ccc(=O)oc2c1 [CPE, 7-coumarin propargyl ether]	No similar peak or any other metabolite peak was observed	85.5 ± 7 pmol/pmol P450/min	did not show inactivation	85 ± 4%	86 ± 5%	50 ± 9%	79 ± 3%	~35%	0.05 min⁻¹	69 ± 5%	69 ± 7%	67 ± 4%	67 ± 2%	70 ± 11%	100 ± 9%	approximately 30%	formation of CPE- and TFCPE-glutathione adducts	did not show inactivation; also recorded: neither CPE nor TFCPE led to any inactivation	48.1 ± 5 pmol/pmol P450/min	no inactivation; also recorded: neither CPE nor TFCPE showed any effect; also recorded: do not affect the activity	Kinact (maximal rate of inactivation) (P450 3A4 [10]): 0.014 min⁻¹
